Source: ChEMBL document CHEMBL3784967, “7-Substituted umbelliferone derivatives as androgen receptor antagonists for the potential treatment of prostate and breast cancer” (Bioorg Med Chem Lett, 2016)
pIC50: −log10 of the molar value.

What was measured:
MCF7 = experiment: Antiproliferative activity against human MCF7 cells after 96 hrs by Oncotest monolayer assay; format: functional, cell-based; settings: for pIC50: Homo sapiens, MCF7, 96 h, read-out: IC50; for IC50: mcf7
In short: (§1)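 Cells from exponential-phase cultures seeded at 8000-12,000 cells/well, left 24 h to recover, then given compound at 10 concentrations in half-log steps up to 100 µM, in triplicate. After 96 h total exposure, wells were PBS-washed and stained with 7 µg/ml propidium iodide plus 0.1% Triton X-100 for 1-2 h at room temperature. Fluorescence (ex 530/em 620 nm) was read. Absolute IC50 was obtained by non-linear regression.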

CWR22R [1] = experiment: Antiproliferative activity against human 22Rv1 cells after 96 hrs by Oncotest monolayer assay; format: functional, cell-based; settings: for pIC50: Homo sapiens, 22Rv1, 96 h, read-out: IC50; for IC50: cwr22r; in short: as §1
CWR22R [2] = experiment: Potency index, ratio IC50 of bicalutamide to IC50 of compound for antiproliferative activity against human 22Rv1 cells; format: functional
Androgen receptor = biological target: T1, Androgen receptor (Homo sapiens, UniProt P10275); experiment: Antagonist activity against androgen receptor (unknown origin); settings: for pIC50: read-out: IC50
T1 sequence (P10275 whole entry): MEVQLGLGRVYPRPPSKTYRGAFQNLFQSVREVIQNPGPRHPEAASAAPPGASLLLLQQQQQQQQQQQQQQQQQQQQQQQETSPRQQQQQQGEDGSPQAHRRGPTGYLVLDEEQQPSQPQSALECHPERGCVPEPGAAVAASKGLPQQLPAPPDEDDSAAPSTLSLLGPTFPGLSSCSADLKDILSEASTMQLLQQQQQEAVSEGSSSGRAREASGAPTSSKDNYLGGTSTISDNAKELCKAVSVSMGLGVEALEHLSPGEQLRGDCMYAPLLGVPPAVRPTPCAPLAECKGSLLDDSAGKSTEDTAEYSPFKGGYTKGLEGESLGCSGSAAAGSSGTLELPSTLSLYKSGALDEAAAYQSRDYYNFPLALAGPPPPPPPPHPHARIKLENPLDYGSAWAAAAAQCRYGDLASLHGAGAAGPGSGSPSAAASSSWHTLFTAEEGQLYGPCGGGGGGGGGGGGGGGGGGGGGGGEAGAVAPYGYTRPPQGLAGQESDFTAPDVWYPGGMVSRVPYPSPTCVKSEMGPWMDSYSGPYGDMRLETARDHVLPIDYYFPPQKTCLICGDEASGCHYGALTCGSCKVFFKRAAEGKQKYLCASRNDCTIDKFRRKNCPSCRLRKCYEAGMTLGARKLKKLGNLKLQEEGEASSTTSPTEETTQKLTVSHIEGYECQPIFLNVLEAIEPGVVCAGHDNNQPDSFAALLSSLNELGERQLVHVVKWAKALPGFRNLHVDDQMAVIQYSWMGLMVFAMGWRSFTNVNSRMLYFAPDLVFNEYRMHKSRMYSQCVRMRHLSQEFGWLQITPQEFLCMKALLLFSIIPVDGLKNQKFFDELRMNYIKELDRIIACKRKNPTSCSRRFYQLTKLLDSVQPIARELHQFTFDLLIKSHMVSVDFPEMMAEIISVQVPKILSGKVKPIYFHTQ

CWR22R [3] = experiment: Potency index, ratio IC50 of enzalutamide to IC50 of compound for antiproliferative activity against human 22Rv1 cells; format: functional

| SMILES | pIC50 (MCF7) | pIC50 (CWR22R [1]) | IC50 (Androgen receptor) | IC50 (MCF7) | IC50 (CWR22R [1]) | other results |
| --- | --- | --- | --- | --- | --- | --- |
| Cc1cc(=O)oc2cc(OCC(=O)c3ccc(C(C)(C)C)cc3)ccc12 | 4.68 | 4.65 | – | – | – | Ratio IC50 (CWR22R [2]): 2 |
| COc1ccc(C(=O)COc2ccc3c(C)cc(=O)oc3c2)cc1 | < 4.00 | < 4.00 | Not Active | – | – | – |
| Cc1cc(=O)oc2cc(OCC(=O)c3ccc4ccccc4c3)ccc12 | < 4.00 | < 4.00 | Not Active | – | – | – |
| Cc1cc(=O)oc2cc(OCC(=O)c3cccc(C(F)(F)F)c3)ccc12 | 4.42 | < 4.00 | Not Active | – | – | – |
| CCOC(=O)C(CC)Oc1ccc2c(C)cc(=O)oc2c1 (configuration not stated) | – | – | – | – | – | pIC50 (Androgen receptor): 5.30 |
| Cc1cc(=O)oc2cc(OCC(=O)c3ccc(OC(F)(F)F)cc3)ccc12 | < 4.00 | < 4.00 | Not Active | – | – | – |
| Cc1ccc(C(=O)COc2ccc3c(C(F)(F)F)cc(=O)oc3c2)cc1 | – | – | Not Active | Not Active | Not Active | – |
| Cc1cc(=O)oc2cc(OCC(=O)C(C)(C)C)ccc12 | – | – | – | – | – | pIC50 (Androgen receptor): 5.42 |
| CC(O)(CS(=O)(=O)c1ccc(F)cc1)C(=O)Nc1ccc(C#N)c(C(F)(F)F)c1 (configuration not stated) [BICALUTAMIDE] | – | 4.33 | – | – | – | – |
| O=C(COc1ccc2c(C(F)(F)F)cc(=O)oc2c1)c1ccccc1C(F)(F)F | – | – | Not Active | Not Active | Not Active | – |
| CNC(=O)c1ccc(N2C(=S)N(c3ccc(C#N)c(C(F)(F)F)c3)C(=O)C2(C)C)cc1F [ENZALUTAMIDE] | – | 4.50 | – | – | – | – |
| Cc1cc(=O)oc2cc(OCC(=O)c3ccc(C#N)cc3)ccc12 | < 4.00 | < 4.00 | Not Active | – | – | – |
| Cc1cc(=O)oc2cc(OCC(=O)c3ccc4c(c3)OCCCO4)ccc12 | < 4.00 | < 4.00 | Not Active | – | – | – |
| COc1ccc(C(=O)COc2ccc3c(C(F)(F)F)cc(=O)oc3c2)cc1 | – | – | Not Active | Not Active | Not Active | – |
| N#Cc1ccc(C(=O)COc2ccc3c(C(F)(F)F)cc(=O)oc3c2)cc1 | – | – | Not Active | Not Active | Not Active | – |
| CC(C)(C)c1ccc(C(=O)COc2ccc3c(C(F)(F)F)cc(=O)oc3c2)cc1 | – | – | Not Active | Not Active | Not Active | – |
| COc1cccc(C(=O)COc2ccc3c(C(F)(F)F)cc(=O)oc3c2)c1 | – | – | Not Active | Not Active | Not Active | – |

| SMILES | pIC50 (MCF7) | pIC50 (CWR22R [1]) | IC50 (Androgen receptor) | IC50 (MCF7) | IC50 (CWR22R [1]) | other results |
| --- | --- | --- | --- | --- | --- | --- |
| COc1cccc(C(=O)COc2ccc3c(C)cc(=O)oc3c2)c1 | 5.66 | 5.08 | – | – | – | – |
| O=C(COc1ccc2c(C(F)(F)F)cc(=O)oc2c1)c1ccccc1 | – | – | Not Active | Not Active | Not Active | – |
| O=C(COc1ccc2c(C(F)(F)F)cc(=O)oc2c1)c1cccc(C(F)(F)F)c1 | – | – | Not Active | Not Active | Not Active | – |
| O=C(COc1ccc2c(C(F)(F)F)cc(=O)oc2c1)c1ccc2ccccc2c1 | – | – | Not Active | Not Active | Not Active | – |
| O=C(COc1ccc2c(C(F)(F)F)cc(=O)oc2c1)c1ccc(F)cc1 | – | – | Not Active | Not Active | Not Active | – |
| Cc1ccc(C(=O)COc2ccc3c(C)cc(=O)oc3c2)cc1 | < 4.00 | < 4.00 | Not Active | – | – | – |
| O=C(COc1ccc2c(C(F)(F)F)cc(=O)oc2c1)c1cc(C(F)(F)F)cc(C(F)(F)F)c1 | – | – | Not Active | Not Active | Not Active | – |
| Cc1cc(=O)oc2cc(OCC(=O)c3ccc(F)cc3)ccc12 | < 4.00 | < 4.00 | Not Active | – | – | – |
| CC(C)(C)C(=O)COc1ccc2c(C(F)(F)F)cc(=O)oc2c1 | – | – | Not Active | Not Active | Not Active | – |
| O=C(COc1ccc2c(C(F)(F)F)cc(=O)oc2c1)c1ccc(OC(F)(F)F)cc1 | – | – | Not Active | Not Active | Not Active | – |
| Cc1cc(=O)oc2cc(OC(C)C(=O)c3ccccc3)ccc12 (configuration not stated) | – | – | – | – | – | pIC50 (Androgen receptor): 5.29 |
| Cc1cc(=O)oc2cc(OCC(=O)c3ccccc3)ccc12 | < 4.00 | < 4.00 | Not Active | – | – | – |
| Cc1cc(=O)oc2cc(OCC(=O)c3ccc(C(F)(F)F)cc3)ccc12 | < 4.00 | < 4.00 | Not Active | – | – | – |
| O=C(COc1ccc2c(C(F)(F)F)cc(=O)oc2c1)c1ccc(C(F)(F)F)cc1 | – | – | Not Active | Not Active | Not Active | – |
| O=C(COc1ccc2c(C(F)(F)F)cc(=O)oc2c1)c1ccc2c(c1)OCCCO2 | – | – | Not Active | Not Active | Not Active | – |
| Cc1cc(=O)oc2cc(OCC(=O)c3cc(C(F)(F)F)cc(C(F)(F)F)c3)ccc12 | 6.33 | 6.03 | – | – | – | Ratio IC50 (CWR22R [2]): 50; Ratio IC50 (CWR22R [3]): > 30 |
| Cc1cc(=O)oc2cc(OCC(=O)c3ccccc3C(F)(F)F)ccc12 | 4.36 | 4.69 | – | – | – | Ratio IC50 (CWR22R [2]): 2 |
